Results: paper PMC12840579 (Biomedicine & pharmacotherapy = Biomedecine & …, 2025)

Assays:
ADAM10 = molecular target: T1, ADAM10 (Homo sapiens, UniProt O14672); experiment: ADAM10 fluorogenic proteolytic activity assay; assay type: biochemical; conditions: GM6001 10 μM
T1 sequence (O14672 214-748): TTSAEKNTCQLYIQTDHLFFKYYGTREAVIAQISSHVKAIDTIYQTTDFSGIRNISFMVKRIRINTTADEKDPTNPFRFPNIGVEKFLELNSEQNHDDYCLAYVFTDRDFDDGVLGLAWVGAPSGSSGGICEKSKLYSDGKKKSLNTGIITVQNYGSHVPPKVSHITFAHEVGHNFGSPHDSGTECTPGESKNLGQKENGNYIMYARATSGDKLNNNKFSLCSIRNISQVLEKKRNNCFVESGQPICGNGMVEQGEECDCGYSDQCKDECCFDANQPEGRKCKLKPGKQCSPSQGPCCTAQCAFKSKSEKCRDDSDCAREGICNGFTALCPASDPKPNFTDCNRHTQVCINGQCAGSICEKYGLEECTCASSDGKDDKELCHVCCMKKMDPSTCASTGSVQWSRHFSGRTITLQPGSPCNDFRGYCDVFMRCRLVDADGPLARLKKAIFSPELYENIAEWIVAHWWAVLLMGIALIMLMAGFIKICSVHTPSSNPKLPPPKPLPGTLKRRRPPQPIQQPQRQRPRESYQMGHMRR
Procedure, shortened: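 Recombinant ADAM10 from a fluorogenic assay kit, pre-incubated with test compound at the indicated concentrations for 30 min at room temperature, then substrate added. Substrate cleavage read by fluorescence (ex 485 nm, em 530 nm). GM6001 was the positive control. Triplicate runs, mean ± SEM (n = 3).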

ADAM17 = ADAM17 (Homo sapiens, UniProt P78536); experiment: ADAM17 fluorogenic proteolytic activity assay; assay type: biochemical; conditions: GM6001 10 μM
Sequence of ADAM17 (P78536 215-824): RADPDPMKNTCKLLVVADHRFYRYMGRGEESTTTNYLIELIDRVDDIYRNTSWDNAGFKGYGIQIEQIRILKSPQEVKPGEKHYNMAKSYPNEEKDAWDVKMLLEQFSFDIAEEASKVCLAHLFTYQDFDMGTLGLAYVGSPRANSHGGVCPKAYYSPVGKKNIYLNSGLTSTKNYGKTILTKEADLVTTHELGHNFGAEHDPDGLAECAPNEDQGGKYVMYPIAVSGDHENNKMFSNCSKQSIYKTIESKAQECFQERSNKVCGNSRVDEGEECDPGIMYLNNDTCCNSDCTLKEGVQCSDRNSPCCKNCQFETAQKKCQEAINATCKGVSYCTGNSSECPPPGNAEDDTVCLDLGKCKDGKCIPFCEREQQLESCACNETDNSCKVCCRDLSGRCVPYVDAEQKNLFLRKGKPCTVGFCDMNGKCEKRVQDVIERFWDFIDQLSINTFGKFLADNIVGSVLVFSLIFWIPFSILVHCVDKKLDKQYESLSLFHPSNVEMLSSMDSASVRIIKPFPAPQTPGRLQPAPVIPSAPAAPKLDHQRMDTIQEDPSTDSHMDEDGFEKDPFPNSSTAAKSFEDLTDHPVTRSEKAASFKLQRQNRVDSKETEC

[1] = test system: TREM2 signaling (SYK phosphorylation Y525/526) in HEK293-hTREM2/DAP12 cells; experiment: Phospho-SYK AlphaLISA in HEK293-hTREM2/DAP12 cells; assay type: cell-based, human
Procedure, shortened: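 HEK-hTREM2/DAP12 cells were seeded at 5 × 10⁴ per well in DMEM with 10% FBS and held 24 h at 37 °C, 5% CO2. Medium was replaced with compound in complete medium, DMSO as vehicle. Time course: 25 μM for 5, 15, 30 or 60 min. Dose series: 5–100 μM final for 60 min. Kit-lysed cells were assayed for pSYK Y525/526 by two-antibody bead AlphaLISA; 3 independent experiments, n=6 per condition, mean ± SEM.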

[2] = test system: wild-type HEK293 cells lacking TREM2/DAP12 expression; experiment: Intracellular calcium measurement; assay type: cell-based, human
Procedure, shortened: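 Wild-type HEK293 cells lacking TREM2/DAP12 were grown in 96-well clear-bottom black plates. They were loaded for 1 h with Fluo-4 NW dye in 100 μL assay buffer, then test compound was added. Fluorescence was captured on an automated imaging system. Ionomycin served as the control for intact calcium signalling.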

[3] = test system: BV2 murine microglial cells; experiment: Phagocytosis assay with fluorescent latex beads; assay type: cell-based; conditions: 25 μM, 30 min before beads (30 min)
Procedure, shortened: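 Murine BV2 microglia were serum-starved, then exposed to 25 μM test compound or DMSO vehicle for 30 min. Green fluorescent latex beads were added for a further 30 min at 37 °C. Cells were washed with ice-cold PBS, fixed in 4% PFA, immunostained for IBA1 and imaged by fluorescence microscopy. A phagocytic cell was an IBA1+ cell with ≥1 internalised bead, expressed as % of vehicle; mean ± SEM (n = 3).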

[4] = 25 μM, time-course 5-60 minutes

## CNC(=O)[C@H](Cc1c[nH]c2ccccc12)NC(=O)[C@@H](CC(=O)NO)CC(C)C [GM6001]
ADAM10
  effect on ADAM10 protease activity (positive control): potently inhibited
ADAM17
  effect on ADAM17 protease activity (positive control): potently inhibited

## VG-3927
[1]; [4]
  time at which SYK phosphorylation is first detected: 5 min
  time of peak SYK phosphorylation: 60 min
[1]; 60 minutes treatment, 5-100 μM
  concentration of maximal SYK phosphorylation: 25 µM
  lowest concentration with SYK phosphorylation: 5 µM
[2]; VG-3927 30 μM
  calcium mobilization in wild-type cells: neither VG-3927 (30 μM) nor As48 (100 μM) elicited any detectable calcium mobilization
[3]
  increase in proportion of phagocytic cells vs vehicle: approximately 45%

## C[C@H](CCC(=O)O)C[C@H](C)C[C@H](C)C(=O)/C=C(\O)[C@H](C)C[C@H](C)C/C=C/[C@@H](C)[C@@H](O)[C@@H](C)[C@@H](O)C[C@@H]1CC[C@@](C)([C@H]2CC[C@@](C)([C@@H](C)O)O2)O1 [ionomycin]
[2]; ionomycin 10 μM
  calcium response in wild-type cells: ~ 8 fold
